A word on the inhibition: it is the change of the read-out against control, counted positive when it falls.

The record followed here is ChEMBL document CHEMBL4665779, “Novel 2-Substituted 3-Hydroxy-1,6-dimethylpyridin-4(1H)-ones as Dual-Acting Biofilm Inhibitors of Pseudomonas aeruginosa” (J Med Chem, 2020).

The source made the active and inactive calls. The calls are words filed in the database; no cut-off is given here. Some results are limits rather than exact numbers.

The subject of data set [1] is Pseudomonas aeruginosa. Kind of data set: Inhibition of biofilm formation in multidrug resistant Pseudomonas aeruginosa FB at 2.5 uM relative to control. The format is functional.
In data set [2] the test system is Pseudomonas aeruginosa. Nature of the data set: Inhibition of biofilm formation in multidrug resistant Pseudomonas aeruginosa 1167 at 2.5 uM relative to control. The format is functional.
The test system of data set [3] is Pseudomonas aeruginosa. Kind of data set: Inhibition of biofilm formation in multidrug resistant Pseudomonas aeruginosa 1167 at 5 uM relative to control. Type of data set: functional.
For data set [4], the system named is Pseudomonas aeruginosa. Kind of data set: Inhibition of biofilm formation in multidrug resistant Pseudomonas aeruginosa 1129 at 5 uM relative to control. Type of data set: functional.
Data set [5] deals with Pseudomonas aeruginosa. Kind of data set: Inhibition of biofilm formation in multidrug resistant Pseudomonas aeruginosa 1121 at 2.5 uM relative to control. The format is functional.
The test system of data set [6] is Pseudomonas aeruginosa. Kind of data set: Inhibition of biofilm formation in multidrug resistant Pseudomonas aeruginosa 1121 at 5 uM relative to control. The format is functional.
Data set [7] concerns Pseudomonas aeruginosa. Kind of data set: Antibacterial activity against Pseudomonas aeruginosa infected in human L02 assessed as increase in cell survival pretreated for 24 hrs followed by cell addition and measured 4 hrs post-infection by MTT assay. To be noted: dose microM 1.25-20, time 28.0 hrs. The format is functional, organism-based. The procedure, abridged: (§1)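 P. aeruginosa cultures were grown with 0, 1.25, 2.5, 5, 10 or 20 μM compound for 24 h at 37 °C with shaking. Washed cells (in DMEM) were infected at MOI 100 for 4 h. Bacteria were then killed with 500 μg/mL gentamycin for 2 h, and cells were given 500 μg/mL MTT for 16 h. Formazan was dissolved in DMSO and read at 570 nm.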
(In general: Tetrazolium dyes change colour on reduction, which living cells bring about.)

Data set [8] deals with Pseudomonas aeruginosa. Nature of the data set: Antibacterial activity against Pseudomonas aeruginosa infected in African green monkey Vero cells assessed as increase in cell survival pretreated for 24 hrs followed by cell addition and measured 4 hrs post-infection by MTT assay. Type of data set: functional, organism-based. To be noted: dose microM 1.25-20, time 28.0 hrs. An outline of the steps: as §1

The test system of a further data set is L02. Nature of the data set: Cytotoxicity against human L02 cells assessed as reduction in cell viability up to 50 uM after 16 hrs by MTT assay. Type of data set: cell-based. To be noted: l02, 16 h. The procedure, abridged: (§2)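 Vero or LO2 cells were seeded at 5000–15000 cells/well for 16 h, PBS-washed, then exposed to compound in DMEM at 37 °C and 5% CO2 for 16 h. MTT (20 μL of 5 mg/mL) was added for 3 h, and formazan was dissolved in DMSO and read at 570 nm. Triplicate; mean ± SD.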

For a further data set, the system named is Vero. Kind of data set: Cytotoxicity against African green monkey Vero cells assessed as reduction in cell viability up to 50 uM after 16 hrs by MTT assay. To be noted: chlorocebus sabaeus. The format is cell-based. The procedure, abridged:
as §2

In data set [9] the test system is Pseudomonas aeruginosa. Nature of the data set: Inhibition of twitching motility in Pseudomonas aeruginosa PAO1 assessed at 1.25 to 20 uM measured after 16 hrs. Type of data set: functional. The following applies: dose microM 1.25-20, time 16.0 hrs. An outline of the steps: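 Plates of LB with 1% agar, 0.5% casamino acids and 0.5% glucose contained compound at 0–20 μM. After drying 1 h, 1 μL PAO1 (OD600 1) was inoculated at the plate bottom and incubated 16 h at 37 °C. Three independent experiments.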

Data set [10] relates to Pseudomonas aeruginosa. Kind of data set: Inhibition of swimming motility of Pseudomonas aeruginosa PAO1 measured after 16 hrs. Type of data set: functional, organism-based. The following applies: dose microM 1.25-20, time 16.0 hrs. The procedure, abridged:
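Compound (0–20 μM) was included in LB plates with 0.3% agar, 0.5% casamino acids and 0.5% glucose. Plates were dried 1 h, then 1 μL PAO1 (OD600 1) was placed at the plate bottom. Incubation was 16 h at 37 °C; three independent experiments.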

Data set [11] deals with Pseudomonas aeruginosa PA14. Nature of the data set: Inhibition of quorum sensing system PQS in Pseudomonas aeruginosa PA14 assessed as reduction in pyocyanin production measured after 48 hrs. To be noted: dose microM 1.25-20, time 48.0 hrs. An outline of the steps: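 PA14 culture standardized to OD600 0.05 was diluted 100-fold in LB and grown 48 h at 37 °C with shaking, with compound at 1.25–20 μM. Cleared supernatant was extracted with chloroform (4:1), then back-extracted into 0.2 M HCl. A520 was read and normalized to final OD600.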

The test system of data set [12] is Pseudomonas aeruginosa. Nature of the data set: Antibiofilm activity against Pseudomonas aeruginosa PAO1 harboring sigma factor-Pvds mutant assessed as inhibition of biofilm formation at 20 uM relative to control. The format is functional.
In data set [13] the test system is Pseudomonas aeruginosa. Kind of data set: Binding affinity to […] overexpressed in Pseudomonas aeruginosa PAO1 assessed as inhibition of biofilm formation at 1.25 to 20 uM. The following applies: dose microM 1.25-20.
In data set [14] the test system is Pseudomonas aeruginosa PAO1. Kind of data set: Induction of iron chelation in Pseudomonas aeruginosa PAO1 assessed as increase in intracellular pyoverdin level at 1.25 to 20 uM in presence of 50 uM FeCl3 by fluorescence microplate reader assay. Type of data set: cell-based. To be noted: dose microM 1.25-20. The procedure, abridged:
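PAO1 overnight LB culture was diluted in ABTGC medium to OD600 0.02 ([…]), with compound at 0–20 μM, in medium containing 10 or 50 μM FeCl3. Plates were kept at 37 °C in a plate reader recording OD600, pyoverdine fluorescence (ex 400/em 447 nm) and pyochelin fluorescence (ex 350/em 430 nm). Triplicate.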

In data set [15] the test system is Pseudomonas aeruginosa PAO1. Nature of the data set: Induction of iron chelation in Pseudomonas aeruginosa PAO1 assessed as increase in iron deficiency by measuring ferric ion concentration inductively coupled plasma mass spectrometry. To be noted: dose microM 1.25-20. The procedure, abridged: (§3)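 PAO1 (OD600 0.05) was diluted 1:100 into ABTGC medium and grown 24 h at 37 °C with shaking, with compound; DFP at 20 μM was the reference. Pellets were washed twice in HEPES and lysed with lysozyme in 50 mM HEPES plus sonication for 30 min. Lysates were digested with 1 M nitric acid, centrifuged, and analysed by ICP-MS. Mean ± SD, triplicate.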

The subject of data set [16] is Pseudomonas aeruginosa PAO1. Kind of data set: Induction of iron chelation in Pseudomonas aeruginosa PAO1 assessed as increase in iron deficiency by measuring change in total ferric ion concentration at 20 uM by inductively coupled plasma mass spectrometry (reference value: 1.91 +/- 0.8 uM).
Data set [17] concerns Pseudomonas aeruginosa PAO1. Nature of the data set: Induction of iron chelation in Pseudomonas aeruginosa PAO1 assessed as increase in iron deficiency by measuring change in total ferric ion concentration at 10 uM by inductively coupled plasma mass spectrometry (reference value: 1.91 +/- 0.8 uM). An outline of the steps: as §3
Data set [18] concerns Pseudomonas aeruginosa PAO1. Nature of the data set: Induction of iron chelation in Pseudomonas aeruginosa PAO1 assessed as increase in iron deficiency by measuring change in total ferric ion concentration at 2.5 uM by inductively coupled plasma mass spectrometry (reference value: 1.91 +/- 0.8 uM). An outline of the steps: as §3
Data set [19] relates to Pseudomonas aeruginosa. Nature of the data set: Antibiofilm activity against Pseudomonas aeruginosa PAO1 assessed as reduction in biofilm mass at 1.25 uM after 24 hrs by microtiter plate assay relative to control. The format is functional. Also noted: scale not given: the % may be the effect or the level left. The procedure, abridged:
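PAO1 (OD600 0.05) was cultured in ABTGC medium at 37 °C for 24 h with compound (1.25–20 μM for the dose series). Wells were PBS-washed three times, methanol-fixed for 30 min, air-dried, and stained with 0.1% crystal violet for 30 min. Stain was solubilized in 33% acetic acid and read at 570 nm. Compound stocks were […]. Run in triplicate.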

A short description of data set [20]: Growth inhibition of Pseudomonas aeruginosa PAO1 at 512 uM by CLSI-based broth microdilution method. The procedure, abridged: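 Broth microdilution following CLSI standards: two-fold serial dilutions were made in Mueller-Hinton broth and inoculated with P. aeruginosa to a final OD600 of 0.05. The top final concentration is printed as […].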
For orientation: In broth dilution the organism is exposed to a series of concentrations in liquid medium.

Consider `CCCCCCC(=O)NCc1c(O)c(=O)cc(C)n1C`, for which the inhibition at 2.5 µM in the data set with Pseudomonas aeruginosa [1] was -8.67%; with Pseudomonas aeruginosa [2] it was 34.6%; in the data set with Pseudomonas aeruginosa [5], 7.68%. Also, the inhibition at 5 µM in the data set with Pseudomonas aeruginosa [3] came out at 43.7%; in the data set on Pseudomonas aeruginosa [4] it was 30.6%; in the data set on Pseudomonas aeruginosa [6], 10.6%. For the same compound, the Activity result was “Dose-dependent effect” in the data set with Pseudomonas aeruginosa [7]; “Dose-dependent effect” with Pseudomonas aeruginosa [8]; “Non-Toxic” with L02; “Non-Toxic” in the data set with Vero; “Dose-dependent effect” in [15]; 0.88 µM in data set [16]. In addition, the Activity in [17] was 0.97 µM; in data set [18], 1.56 µM; in the data set on Pseudomonas aeruginosa [19], over 25%. In the data set on Pseudomonas aeruginosa [9], the inhibition result was “inactive”. Also, the inhibition result (in the data set on Pseudomonas aeruginosa [10]; in [11]) was “Dose-dependent effect” in each case. Besides, in the data set on Pseudomonas aeruginosa [12], the inhibition at 20 µM is 20%. In addition, the inhibition result in the data set on Pseudomonas aeruginosa [13] was “Active”. Further, in data set [14], the outcome was inactive. Moreover, in data set [20], the “growth inhibition (GI)” value is on record as “Non-Toxic”.
